Assay results: ChEMBL document CHEMBL3872252, “New bithiazolyl hydrazones: Novel synthesis, characterization and antitubercular evaluation” (Bioorg Med Chem Lett, 2017)
Converted amounts (≈) assume the structure as drawn.

What was measured:
[1] = Antitubercular activity against Mycobacterium tuberculosis H37Ra ATCC 25177 dormant stage infected in human THP1 cells measured on day 12 by nitrate reductase assay; assay type: functional, THP-1; settings: ATCC 25177, 288 h
[2] = Antitubercular activity against Mycobacterium tuberculosis H37Ra ATCC 25177 active stage infected in human THP1 cells measured on day 8 by nitrate reductase assay; assay type: functional, THP-1; settings: ATCC 25177, 192 h
[3] = Antitubercular activity against Mycobacterium tuberculosis H37Ra ATCC 25177 active stage measured on day 8 by XTT reduction menadione based two-fold dilution assay; assay type: functional; settings: ATCC 25177, 192 h
Method in brief: (§1)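 M. tuberculosis H37Ra ATCC 25177 was exposed to 0.7–100 μg/mL in two-fold steps (0.7, 1.5, 3.1 … 100). Active stage was read after 8 days and dormant stage after 12 days of incubation. Inhibition was read by XTT reduction menadione assay (XRMA), absorbance 470 nm. MIC90 is the concentration giving ≥90% inhibition (µg/mL).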

[4] = Antitubercular activity against Mycobacterium tuberculosis H37Ra ATCC 25177 dormant stage measured on day 12 by XTT reduction menadione based two-fold dilution assay; assay type: functional; settings: ATCC 25177, 288 h; method in brief: as §1
[5] = Antitubercular activity against Mycobacterium bovis BCG ATCC 35743 active stage measured on day 8 by nitrate reductase based two-fold dilution assay; assay type: functional, Mycobacterium bovis BCG str. ATCC 35743; settings: Mycobacterium tuberculosis variant bovis BCG, ATCC 35743, 192 h
[6] = Antitubercular activity against Mycobacterium bovis BCG ATCC 35743 dormant stage measured on day 12 by nitrate reductase based two-fold dilution assay; assay type: functional, Mycobacterium bovis BCG str. ATCC 35743; settings: Mycobacterium tuberculosis variant bovis BCG, ATCC 35743, 288 h
[7] = Cytotoxicity against human THP1 cells by MTT assay; assay type: toxicity, cell-based, THP-1; settings: for GI50: THP1 cells; for GI90: thp-1
[8] = Cytotoxicity against human MCF7 cells by MTT assay; assay type: toxicity, cell-based; settings: for GI50: MCF7 cells; for GI90: mcf7
[9] = Cytotoxicity against human HCT116 cells by MTT assay; assay type: toxicity, cell-based, HCT-116; settings: for GI50: HCT116 cells; for GI90: hct-116
[10] = Selectivity index, ratio of GI50 for human MCF7 cells to MIC90 for Mycobacterium tuberculosis H37Ra ATCC 25177 active stage; assay type: toxicity, cell-based; settings: read-out: Selectivity Index
Method in brief: (§2)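 Cytotoxicity was measured on human MCF-7, HCT116 and THP-1 cells by MTT assay, with paclitaxel as reference. GI50 is the concentration inhibiting 50% of cell growth. The selectivity index is GI50 for the given cell line divided by MIC90 for the given mycobacterial strain and stage.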

[11] = Selectivity index, ratio of GI50 for human MCF7 cells to MIC90 for Mycobacterium tuberculosis H37Ra ATCC 25177 dormant stage; assay type: toxicity, cell-based; settings: read-out: Selectivity Index
Method in brief: (§3)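 Cytotoxicity was measured on human MCF-7, HCT116 and THP-1 cells by MTT assay, with paclitaxel as reference. The selectivity index is GI50 for the given cell line divided by MIC90 for the given mycobacterial strain and stage.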

[12] = Selectivity index, ratio of GI50 for human MCF7 cells to MIC90 for Mycobacterium bovis BCG ATCC 35743 active stage; assay type: toxicity, cell-based; settings: read-out: Selectivity Index; method in brief: as §2
[13] = Selectivity index, ratio of GI50 for human MCF7 cells to MIC90 for Mycobacterium bovis BCG ATCC 35743 dormant stage; assay type: toxicity, cell-based; settings: read-out: Selectivity Index; method in brief: as §3
[14] = Selectivity index, ratio of GI50 for human HCT116 cells to MIC90 for Mycobacterium tuberculosis H37Ra ATCC 25177 active stage; assay type: toxicity, cell-based, HCT-116; settings: read-out: Selectivity Index; method in brief: as §2
[15] = Selectivity index, ratio of GI50 for human HCT116 cells to MIC90 for Mycobacterium tuberculosis H37Ra ATCC 25177 dormant stage; assay type: toxicity, cell-based, HCT-116; settings: read-out: Selectivity Index; method in brief: as §3
[16] = Selectivity index, ratio of GI50 for human HCT116 cells to MIC90 for Mycobacterium bovis BCG ATCC 35743 active stage; assay type: toxicity, cell-based, HCT-116; settings: read-out: Selectivity Index; method in brief: as §2
[17] = Selectivity index, ratio of GI50 for human HCT116 cells to MIC90 for Mycobacterium bovis BCG ATCC 35743 dormant stage; assay type: toxicity, cell-based, HCT-116; settings: read-out: Selectivity Index; method in brief: as §3
[18] = Selectivity index, ratio of GI50 for human THP1 cells to MIC90 for Mycobacterium tuberculosis H37Ra ATCC 25177 active stage; assay type: toxicity, cell-based, THP-1; settings: read-out: Selectivity Index; method in brief: as §2
[19] = Selectivity index, ratio of GI50 for human THP1 cells to MIC90 for Mycobacterium tuberculosis H37Ra ATCC 25177 dormant stage; assay type: toxicity, cell-based, THP-1; settings: read-out: Selectivity Index; method in brief: as §3
[20] = Selectivity index, ratio of GI50 for human THP1 cells to MIC90 for Mycobacterium bovis BCG ATCC 35743 active stage; assay type: toxicity, cell-based, THP-1; settings: read-out: Selectivity Index; method in brief: as §2
[21] = Selectivity index, ratio of GI50 for human THP1 cells to MIC90 for Mycobacterium bovis BCG ATCC 35743 dormant stage; assay type: toxicity, cell-based, THP-1; settings: read-out: Selectivity Index; method in brief: as §3
Escherichia coli [22] = assay: Growth inhibition of Escherichia coli at 30 ug/ml; assay type: functional; settings: read-out: GI
Escherichia coli [23] = assay: Growth inhibition of Escherichia coli at 10 ug/ml; assay type: functional; settings: read-out: GI
Escherichia coli [24] = assay: Growth inhibition of Escherichia coli at 3 ug/ml; assay type: functional; settings: read-out: GI
Method in brief: (§4)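 Screened against Gram-negative E. coli and P. aeruginosa and Gram-positive S. aureus and B. subtilis. Compound was tested at 3 µg/ml, and the read-out is percent growth inhibition.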

Pseudomonas aeruginosa [25] = assay: Growth inhibition of Pseudomonas aeruginosa at 30 ug/ml; assay type: functional; settings: read-out: GI
Pseudomonas aeruginosa [26] = assay: Growth inhibition of Pseudomonas aeruginosa at 10 ug/ml; assay type: functional; settings: read-out: GI
Pseudomonas aeruginosa [27] = assay: Growth inhibition of Pseudomonas aeruginosa at 3 ug/ml; assay type: functional; settings: read-out: GI; method in brief: as §4
Staphylococcus aureus [28] = assay: Growth inhibition of Staphylococcus aureus at 30 ug/ml; assay type: functional; settings: read-out: GI
Staphylococcus aureus [29] = assay: Growth inhibition of Staphylococcus aureus at 10 ug/ml; assay type: functional; settings: read-out: GI
Staphylococcus aureus [30] = assay: Growth inhibition of Staphylococcus aureus at 3 ug/ml; assay type: functional; settings: read-out: GI; method in brief: as §4
Bacillus subtilis [31] = assay: Growth inhibition of Bacillus subtilis at 30 ug/ml; assay type: functional; settings: read-out: GI
Bacillus subtilis [32] = assay: Growth inhibition of Bacillus subtilis at 10 ug/ml; assay type: functional; settings: read-out: GI
Bacillus subtilis [33] = assay: Growth inhibition of Bacillus subtilis at 3 ug/ml; assay type: functional; settings: read-out: GI; method in brief: as §4

Row | Structure (SMILES) | MIC90 [1] [mg/L] | MIC90 [2] [mg/L] | IC50 [3] [mg/L] | MIC90 [3] [mg/L] | IC50 [4] [mg/L] | MIC90 [4] [mg/L] | IC50 [5] [mg/L] | MIC90 [5] [mg/L] | IC50 [6] [mg/L] | MIC90 [6] [mg/L] | GI50 [7] [mg/L] | GI90 [7] [mg/L] | GI50 [8] [mg/L] | GI90 [8] [mg/L] | GI50 [9] [mg/L] | GI90 [9] [mg/L] | selectivity ratio [10] | selectivity ratio [11] | selectivity ratio [12] | selectivity ratio [13] | other results
1 | C/C(=N\NC(N)=S)c1sc(-c2ccccc2)nc1C | 3.67 (≈ 12.6 µM) | 1.94 (≈ 6.68 µM) | 0.12 (≈ 0.413 µM) | 1.78 (≈ 6.13 µM) | 0.78 (≈ 2.69 µM) | 2.05 (≈ 7.06 µM) | 0.94 (≈ 3.24 µM) | 3.04 (≈ 10.5 µM) | 0.97 (≈ 3.34 µM) | 3.46 (≈ 11.9 µM) | 81.5 (≈ 281 µM) | > 100 | 26 (≈ 89.5 µM) | > 100 | 47.3 (≈ 163 µM) | > 100 | 15 | 13 | 9 | 8 | selectivity ratio [14]: 27; selectivity ratio [15]: 23; selectivity ratio [16]: 16; selectivity ratio [17]: 14; selectivity ratio [18]: 46; selectivity ratio [19]: 40; selectivity ratio [20]: 27; selectivity ratio [21]: 24; inhibition of growth at 30 µg/mL (Escherichia coli [22]): 79.6%; inhibition of growth at 10 µg/mL (Escherichia coli [23]): 66.7%; inhibition of growth at 3 µg/mL (Escherichia coli [24]): 50.9%; inhibition of growth at 30 µg/mL (Pseudomonas aeruginosa [25]): 79.4%; inhibition of growth at 10 µg/mL (Pseudomonas aeruginosa [26]): 65.1%; inhibition of growth at 3 µg/mL (Pseudomonas aeruginosa [27]): 47.4%; inhibition of growth at 30 µg/mL (Staphylococcus aureus [28]): 78.4%; inhibition of growth at 10 µg/mL (Staphylococcus aureus [29]): 64.5%; inhibition of growth at 3 µg/mL (Staphylococcus aureus [30]): 47.5%; inhibition of growth at 30 µg/mL (Bacillus subtilis [31]): 76.7%; inhibition of growth at 10 µg/mL (Bacillus subtilis [32]): 61.8%; inhibition of growth at 3 µg/mL (Bacillus subtilis [33]): 43.4%
2 | C/C(=N\Nc1nc(-c2ccc(F)cc2)cs1)c1sc(C)nc1C | 44.3 (≈ 128 µM) | 57 (≈ 165 µM) | 2.67 (≈ 7.71 µM) | 25.3 (≈ 72.9 µM) | 2.04 (≈ 5.89 µM) | 53.8 (≈ 155 µM) | 6 (≈ 17.3 µM) | 9.29 (≈ 26.8 µM) | 6.04 (≈ 17.4 µM) | 10.4 (≈ 30.1 µM) | > 100 | > 100 | > 100 | > 100 | > 100 | > 100 | 4 | 2 | 11 | 10 | selectivity ratio [14]: 4; selectivity ratio [15]: 2; selectivity ratio [16]: 11; selectivity ratio [17]: 10; selectivity ratio [18]: 4; selectivity ratio [19]: 2; selectivity ratio [20]: 11; selectivity ratio [21]: 10; inhibition of growth at 30 µg/mL (Escherichia coli [22]): 84.3%; inhibition of growth at 10 µg/mL (Escherichia coli [23]): 77.3%; inhibition of growth at 3 µg/mL (Escherichia coli [24]): 64%; inhibition of growth at 30 µg/mL (Pseudomonas aeruginosa [25]): 81.7%; inhibition of growth at 10 µg/mL (Pseudomonas aeruginosa [26]): 76.8%; inhibition of growth at 3 µg/mL (Pseudomonas aeruginosa [27]): 62%; inhibition of growth at 30 µg/mL (Staphylococcus aureus [28]): 83.5%; inhibition of growth at 10 µg/mL (Staphylococcus aureus [29]): 75.9%; inhibition of growth at 3 µg/mL (Staphylococcus aureus [30]): 61.6%; inhibition of growth at 30 µg/mL (Bacillus subtilis [31]): 82.2%; inhibition of growth at 10 µg/mL (Bacillus subtilis [32]): 74.1%; inhibition of growth at 3 µg/mL (Bacillus subtilis [33]): 58.6%
3 | C/C(=N\NC(N)=S)c1sc(C)nc1C | > 100 | > 100 | 0.21 (≈ 0.92 µM) | > 100 | 0.19 (≈ 0.832 µM) | 30.5 (≈ 134 µM) | 4.42 (≈ 19.4 µM) | > 100 | 5.09 (≈ 22.3 µM) | > 100 | > 100 | > 100 | > 100 | > 100 | > 100 | > 100 | 1 | 3 | 1 | 1 | selectivity ratio [14]: 1; selectivity ratio [15]: 3; selectivity ratio [16]: 1; selectivity ratio [17]: 1; selectivity ratio [18]: 1; selectivity ratio [19]: 3; selectivity ratio [20]: 1; selectivity ratio [21]: 1; inhibition of growth at 30 µg/mL (Escherichia coli [22]): 85%; inhibition of growth at 10 µg/mL (Escherichia coli [23]): 76.8%; inhibition of growth at 3 µg/mL (Escherichia coli [24]): 66.4%; inhibition of growth at 30 µg/mL (Pseudomonas aeruginosa [25]): 85.4%; inhibition of growth at 10 µg/mL (Pseudomonas aeruginosa [26]): 76.3%; inhibition of growth at 3 µg/mL (Pseudomonas aeruginosa [27]): 64.7%; inhibition of growth at 30 µg/mL (Staphylococcus aureus [28]): 84.2%; inhibition of growth at 10 µg/mL (Staphylococcus aureus [29]): 75.4%; inhibition of growth at 3 µg/mL (Staphylococcus aureus [30]): 64.2%; inhibition of growth at 30 µg/mL (Bacillus subtilis [31]): 82.9%; inhibition of growth at 10 µg/mL (Bacillus subtilis [32]): 73.5%; inhibition of growth at 3 µg/mL (Bacillus subtilis [33]): 61.5%
